Where “and” joins values, the source holds several entries; their conditions need not be identical. Equal entries are not always repeated. One block for each compound: values may come before it.
Legend:
HeLa = test: MTT antiproliferative assay, HeLa; details: Homo sapiens, read-out: In vitro Cytotoxicity IC50 HeLa
MCF-7 = test: MTT antiproliferative assay, MCF-7; details: Homo sapiens, MCF7, read-out: In vitro Cytotoxicity IC50 MCF-7
MDA-MB-231 = test: MTT antiproliferative assay, MDA-MB-231; assay type: cell-based; details: Homo sapiens, MDA-MB-231, read-out: In vitro Cytotoxicity IC50 MDA-MB-231
[1] = test system: HepG2, MCF-7, MDA-MB-231 and HeLa; test: MTT antiproliferative assay, all tested cell lines; assay type: cell-based; details: Homo sapiens, read-out: IC50 values against all tested cell lines (range)
HepG2 = test: MTT antiproliferative assay, HepG2; assay type: cell-based; details: Homo sapiens, HepG2, read-out: In vitro Cytotoxicity IC50 HepG2
HepG2 cells [2] = test: Cell cycle distribution by flow cytometry; assay type: cell-based, human; details: 8.39 μM of compound 7, 24 h
Caspase 9 = test: Apoptotic protein expression, Caspase 9; assay type: cell-based, human; details: HepG2 cells, 8.39 μM of compound 7, 24 h; control = 1
Outline: (§1)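 HepG2 cells were incubated with 8.39 μM test compound for 24 h. Apoptotic protein levels were measured by a previously reported method. Expression was normalised to β-actin and given as fold change versus untreated HepG2 cells, which were set to 1. Values are means of three experiments.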

CDK2 = CDK2 (Homo sapiens, UniProt P24941); test: In vitro protein kinase assay, CDK2; assay type: biochemical
Caspase 3 = test: Apoptotic protein expression, Caspase 3; assay type: cell-based, human; details: HepG2 cells, 8.39 μM of compound 7, 24 h; control = 1
Outline: as §1

VEGFR2 = VEGFR2 (Homo sapiens, UniProt P35968); test: In vitro protein kinase assay, VEGFR2; assay type: biochemical
Chain of VEGFR2 (P35968 20-1356): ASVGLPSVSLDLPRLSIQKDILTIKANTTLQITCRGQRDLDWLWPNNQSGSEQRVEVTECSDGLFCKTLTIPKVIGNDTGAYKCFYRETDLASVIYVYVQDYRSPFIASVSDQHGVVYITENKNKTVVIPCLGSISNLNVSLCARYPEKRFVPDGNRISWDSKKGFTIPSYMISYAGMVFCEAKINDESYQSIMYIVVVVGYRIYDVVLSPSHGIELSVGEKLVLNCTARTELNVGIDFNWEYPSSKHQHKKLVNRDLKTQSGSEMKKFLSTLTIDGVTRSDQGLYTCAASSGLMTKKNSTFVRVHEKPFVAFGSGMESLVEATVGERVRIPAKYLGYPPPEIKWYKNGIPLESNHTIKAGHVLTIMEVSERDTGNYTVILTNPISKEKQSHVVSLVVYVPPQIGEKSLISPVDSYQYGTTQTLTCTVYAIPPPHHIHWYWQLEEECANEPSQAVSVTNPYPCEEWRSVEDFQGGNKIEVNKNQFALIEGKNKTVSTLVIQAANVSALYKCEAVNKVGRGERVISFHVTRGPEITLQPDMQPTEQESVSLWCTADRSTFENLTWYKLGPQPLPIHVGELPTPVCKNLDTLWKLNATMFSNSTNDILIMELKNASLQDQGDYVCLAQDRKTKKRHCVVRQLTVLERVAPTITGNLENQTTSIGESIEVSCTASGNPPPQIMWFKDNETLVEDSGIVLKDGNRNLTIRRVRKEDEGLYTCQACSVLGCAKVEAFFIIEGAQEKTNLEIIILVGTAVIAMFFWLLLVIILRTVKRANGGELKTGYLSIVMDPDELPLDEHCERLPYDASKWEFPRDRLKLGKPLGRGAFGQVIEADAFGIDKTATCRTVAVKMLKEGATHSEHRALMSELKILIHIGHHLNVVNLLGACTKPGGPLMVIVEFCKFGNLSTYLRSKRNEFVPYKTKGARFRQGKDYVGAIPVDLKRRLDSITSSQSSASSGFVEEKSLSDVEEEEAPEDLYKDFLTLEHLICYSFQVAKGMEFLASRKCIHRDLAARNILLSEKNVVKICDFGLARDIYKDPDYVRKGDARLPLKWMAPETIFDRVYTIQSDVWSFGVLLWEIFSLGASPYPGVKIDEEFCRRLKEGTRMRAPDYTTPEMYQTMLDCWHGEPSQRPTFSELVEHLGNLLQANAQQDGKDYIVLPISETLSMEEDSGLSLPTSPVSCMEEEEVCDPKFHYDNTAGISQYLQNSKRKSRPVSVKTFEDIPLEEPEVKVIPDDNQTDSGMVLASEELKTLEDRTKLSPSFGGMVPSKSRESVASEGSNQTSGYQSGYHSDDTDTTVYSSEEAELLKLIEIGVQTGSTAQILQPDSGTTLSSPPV

Her2 = Her2 (Homo sapiens, UniProt P04626); test: In vitro protein kinase assay, Her2; assay type: biochemical
Chain of Her2 (P04626 23-1255): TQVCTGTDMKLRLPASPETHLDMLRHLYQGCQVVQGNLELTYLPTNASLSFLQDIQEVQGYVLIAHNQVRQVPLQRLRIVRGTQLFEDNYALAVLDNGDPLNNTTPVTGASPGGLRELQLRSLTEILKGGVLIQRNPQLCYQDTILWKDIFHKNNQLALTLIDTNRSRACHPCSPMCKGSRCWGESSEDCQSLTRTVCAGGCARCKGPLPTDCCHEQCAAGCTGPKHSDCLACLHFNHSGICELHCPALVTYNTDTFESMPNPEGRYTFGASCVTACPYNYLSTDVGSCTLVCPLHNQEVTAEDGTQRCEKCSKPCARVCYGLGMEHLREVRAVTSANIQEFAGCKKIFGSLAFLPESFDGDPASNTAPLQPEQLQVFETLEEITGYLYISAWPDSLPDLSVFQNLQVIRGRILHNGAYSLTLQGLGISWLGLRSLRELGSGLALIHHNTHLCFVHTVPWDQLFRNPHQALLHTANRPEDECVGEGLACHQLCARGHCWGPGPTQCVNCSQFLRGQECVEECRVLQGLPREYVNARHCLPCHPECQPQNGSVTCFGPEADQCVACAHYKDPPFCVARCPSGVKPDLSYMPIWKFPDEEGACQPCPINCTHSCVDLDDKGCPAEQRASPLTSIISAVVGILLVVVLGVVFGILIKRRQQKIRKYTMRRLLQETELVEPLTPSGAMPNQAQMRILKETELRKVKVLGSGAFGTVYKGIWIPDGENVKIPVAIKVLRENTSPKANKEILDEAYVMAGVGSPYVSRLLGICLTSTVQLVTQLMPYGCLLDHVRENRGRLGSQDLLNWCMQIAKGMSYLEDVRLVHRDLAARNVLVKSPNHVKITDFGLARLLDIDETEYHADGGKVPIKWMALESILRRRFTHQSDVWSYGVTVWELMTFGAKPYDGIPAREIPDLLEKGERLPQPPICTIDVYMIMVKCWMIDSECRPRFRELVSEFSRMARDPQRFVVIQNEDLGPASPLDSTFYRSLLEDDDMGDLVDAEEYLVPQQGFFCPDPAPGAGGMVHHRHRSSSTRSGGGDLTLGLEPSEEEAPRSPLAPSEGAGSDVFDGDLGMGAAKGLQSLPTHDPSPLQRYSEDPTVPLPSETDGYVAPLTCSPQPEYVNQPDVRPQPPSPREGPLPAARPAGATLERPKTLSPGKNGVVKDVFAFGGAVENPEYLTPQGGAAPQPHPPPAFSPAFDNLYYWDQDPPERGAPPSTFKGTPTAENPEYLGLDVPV

HepG2 cells [3] = test: Annexin-V/propidium iodide double staining apoptosis assay; assay type: cell-based, human; details: 24 h incubation
EGFR = EGFR (Homo sapiens, UniProt P00533); test: In vitro protein kinase assay, EGFR; assay type: biochemical
Chain of EGFR (P00533 25-1210): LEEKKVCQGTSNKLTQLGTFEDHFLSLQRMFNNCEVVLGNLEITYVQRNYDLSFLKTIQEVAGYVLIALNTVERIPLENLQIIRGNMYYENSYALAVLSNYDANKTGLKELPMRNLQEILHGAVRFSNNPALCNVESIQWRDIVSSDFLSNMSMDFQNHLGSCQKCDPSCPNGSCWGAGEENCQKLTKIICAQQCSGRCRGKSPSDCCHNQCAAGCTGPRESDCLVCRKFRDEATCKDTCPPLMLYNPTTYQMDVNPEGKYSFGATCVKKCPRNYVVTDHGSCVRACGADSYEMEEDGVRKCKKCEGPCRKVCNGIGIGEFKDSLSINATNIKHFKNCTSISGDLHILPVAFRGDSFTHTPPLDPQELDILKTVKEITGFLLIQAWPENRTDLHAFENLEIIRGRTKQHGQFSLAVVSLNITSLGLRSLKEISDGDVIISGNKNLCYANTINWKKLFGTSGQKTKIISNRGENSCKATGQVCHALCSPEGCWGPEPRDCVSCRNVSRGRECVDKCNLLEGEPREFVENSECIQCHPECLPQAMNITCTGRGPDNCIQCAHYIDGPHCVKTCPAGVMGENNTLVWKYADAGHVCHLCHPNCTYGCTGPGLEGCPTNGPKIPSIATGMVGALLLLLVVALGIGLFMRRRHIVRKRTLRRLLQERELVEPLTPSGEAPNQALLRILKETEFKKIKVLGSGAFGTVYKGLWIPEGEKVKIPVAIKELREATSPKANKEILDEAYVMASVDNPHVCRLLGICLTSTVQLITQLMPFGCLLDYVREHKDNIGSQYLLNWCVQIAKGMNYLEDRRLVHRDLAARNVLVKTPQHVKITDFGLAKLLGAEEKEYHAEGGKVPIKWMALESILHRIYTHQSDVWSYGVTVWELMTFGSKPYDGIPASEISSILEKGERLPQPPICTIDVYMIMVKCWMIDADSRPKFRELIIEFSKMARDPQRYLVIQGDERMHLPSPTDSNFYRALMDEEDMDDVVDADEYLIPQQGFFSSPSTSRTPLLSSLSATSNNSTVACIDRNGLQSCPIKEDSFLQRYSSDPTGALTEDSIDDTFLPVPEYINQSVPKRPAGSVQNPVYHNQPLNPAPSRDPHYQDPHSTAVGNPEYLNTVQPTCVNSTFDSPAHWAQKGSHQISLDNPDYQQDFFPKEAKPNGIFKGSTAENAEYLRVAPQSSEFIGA

IC50 [1]: 7.86 to 27.6 µM
Structure (SMILES): O=C1Nc2ccccc2C1=NNc1ncnc2[nH]ccc12 [Compound 3, 3-(2-(7H-pyrrolo[2,3-d]pyrimidin-4-yl)hydrazineylidene)indolin-2-one]
IC50 (HeLa): 9.86 ± 0.7 µM
IC50 (MCF-7): 14.2 ± 1.2 µM
IC50 (MDA-MB-231): 7.86 ± 0.6 µM
IC50 (HepG2): 19.1 ± 1.4 µM

Structure (SMILES): O=C1Nc2ccc(Cl)cc2C1=NNc1ncnc2[nH]ccc12 [Compound 4, 3-(2-(7H-pyrrolo[2,3-d]pyrimidin-4-yl)hydrazineylidene)-5-chloroindolin-2-one]
IC50 (HeLa): 24.2 ± 1.8 µM
IC50 (MCF-7): 33.9 ± 2.2 µM
IC50 (MDA-MB-231): 21.1 ± 1.8 µM
IC50 (HepG2): 28.4 ± 2.1 µM

Structure (SMILES): O=C1Nc2ccc(F)cc2C1=NNc1ncnc2[nH]ccc12 [Compound 5, 3-(2-(7H-pyrrolo[2,3-d]pyrimidin-4-yl)hydrazineylidene)-5-fluoroindolin-2-one]
IC50 (HeLa): 29.1 ± 2 µM
IC50 (MCF-7): 41.6 ± 2.6 µM
IC50 (MDA-MB-231): 32.5 ± 2.1 µM
IC50 (HepG2): 37.3 ± 2.5 µM

IC50 [1]: 7.86 to 27.6 µM
Structure (SMILES): Cc1ccc2c(c1)C(=NNc1ncnc3[nH]ccc13)C(=O)N2 [Compound 6, 3-(2-(7H-pyrrolo[2,3-d]pyrimidin-4-yl)hydrazineylidene)-5-methylindolin-2-one]
IC50 (HeLa): 19.8 ± 1.3 µM
IC50 (MCF-7): 27.6 ± 2 µM
IC50 (MDA-MB-231): 15.2 ± 1.1 µM
IC50 (HepG2): 11.7 ± 0.9 µM

IC50 (CDK2): 0.302 ± 0.016 µM
IC50 (VEGFR2): 0.224 ± 0.012 µM
IC50 (Her2): 0.157 ± 0.022 µM
IC50 (EGFR): 0.166 ± 0.01 µM
Structure (SMILES): COc1ccc2c(c1)C(=NNc1ncnc3[nH]ccc13)C(=O)N2 [Compound 7, 3-(2-(7H-pyrrolo[2,3-d]pyrimidin-4-yl)hydrazineylidene)-5-methoxyindolin-2-one]
DNA content (%) %G1 (HepG2 cells [2]): 54.22%
DNA content (%) %G2/M (HepG2 cells [2]): 11.02%
DNA content (%) %S (HepG2 cells [2]): 34.76%
DNA content (%) %Sub–G1 (HepG2 cells [2]): 32.34%
increase of the DNA in the sub-G1 compared to untreated cells (HepG2 cells [2]): 17 fold
IC50 (HeLa): 6.37 ± 0.3 µM
Folds of gene expression (Normalized to β-actin) Caspase 9 (Caspase 9): 3.3 fold and 3.295 fold
Folds of gene expression (Normalized to β-actin) Caspase 3 (Caspase 3): 5.42 fold and 5.421 fold
IC50 (MCF-7): 9.08 ± 0.7 µM
IC50 (MDA-MB-231): 5.28 ± 0.3 µM
Apoptosis Early (HepG2 cells [3]): 9.91%
Apoptosis Late (HepG2 cells [3]): 15.92%
Apoptosis Total (HepG2 cells [3]): 32.34%
Necrosis (HepG2 cells [3]): 6.51%
IC50 (HepG2): 8.39 ± 0.7 µM

Structure (SMILES): O=C1Nc2ccc([N+](=O)[O-])cc2C1=NNc1ncnc2[nH]ccc12 [Compound 8, 3-(2-(7H-pyrrolo[2,3-d]pyrimidin-4-yl)hydrazineylidene)-5-nitroindolin-2-one]
IC50 (HeLa): 38 ± 2.2 µM
IC50 (MCF-7): 48.5 ± 2.8 µM
IC50 (MDA-MB-231): 36.9 ± 2.4 µM
IC50 (HepG2): 52.1 ± 2.9 µM

Structure (SMILES): COc1cccc2c1C(=O)c1c(O)c3c(c(O)c1C2=O)C[C@@](O)(C(=O)CO)C[C@@H]3O[C@H]1C[C@H](N)[C@H](O)[C@H](C)O1 [Doxorubicin, reference compound]
IC50 (HepG2): 4.5 ± 0.2 µM

From paper PMC10205775 (Saudi Pharmaceutical Journal : SPJ, 2023)
